Laboratory results reported in ChEMBL document CHEMBL3124806, “Imidazopyridine-fused [1,3]-diazepinones: synthesis and antiproliferative activity” (Eur J Med Chem, 2014).

Experiments:
Format in all cases: functional
TK-10 = experiment: Cytotoxicity against human TK10 cells assessed as cell growth at 10 uM after 48 hrs by SRB assay relative to untreated control; settings: TK-10, 48 h, read-out: Activity
How it was run: (§1)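 NCI-60 single-dose screen. Compounds were added to the cultures at 10 μM and incubated for 48 h. The end point was sulforhodamine B protein staining read spectrophotometrically. Growth is reported as percent of untreated control cells.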

MDA-MB-435 = experiment: Cytotoxicity against human MDA-MB-435 cells assessed as cell growth at 10 uM after 48 hrs by SRB assay relative to untreated control; settings: MDA-MB-435, 48 h, read-out: Activity
How it was run: (§2)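 NCI-60 one-dose screen: each agent added at 10 µM, cultures incubated 48 h. Endpoint by sulforhodamine B protein-binding dye read spectrophotometrically; growth expressed as percent of untreated control cells.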

SK-MEL-28 = experiment: Cytotoxicity against human SK-MEL-28 cells assessed as cell growth at 10 uM after 48 hrs by SRB assay relative to untreated control; settings: SK-MEL-28, 48 h, read-out: Activity; how it was run: as §1
A498 = experiment: Cytotoxicity against human A498 cells assessed as cell growth at 10 uM after 48 hrs by SRB assay relative to untreated control; settings: A498, 48 h, read-out: Activity
How it was run: (§3)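 NCI-60 panel screen at a single concentration of 10 μM with 48 h incubation. Cell density measured by sulforhodamine B protein-binding dye and read spectrophotometrically. Growth expressed as percent of untreated control cells.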

[1] = Cytotoxicity against human Hs578T cells assessed as cell growth at 10 uM after 48 hrs by SRB assay relative to untreated control; settings: Hs-578T, read-out: Activity; how it was run: as §3
RPMI-8226 = experiment: Cytotoxicity against human RPMI8226 cells assessed as cell growth at 10 uM after 48 hrs by SRB assay relative to untreated control; settings: RPMI-8226, 48 h, read-out: Activity; how it was run: as §2
Malme-3M = experiment: Cytotoxicity against human MALME-3M cells assessed as cell growth at 10 uM after 48 hrs by SRB assay relative to untreated control; settings: read-out: Activity; how it was run: as §3
NCI-H23 = experiment: Cytotoxicity against human NCI-H23 cells assessed as cell growth at 10 uM after 48 hrs by SRB assay relative to untreated control; settings: NCI-H23, 48 h, read-out: Activity; how it was run: as §2
A549 = experiment: Cytotoxicity against human A549 cells assessed as cell growth at 10 uM after 48 hrs by SRB assay relative to untreated control; settings: A549, 48 h, read-out: Activity; how it was run: as §3
SF-539 = experiment: Cytotoxicity against human SF539 cells assessed as cell growth at 10 uM after 48 hrs by SRB assay relative to untreated control; settings: SF-539, 48 h, read-out: Activity; how it was run: as §2
CCRF-CEM = experiment: Cytotoxicity against human CCRF-CEM cells assessed as cell growth at 10 uM after 48 hrs by SRB assay relative to untreated control; settings: read-out: Activity; how it was run: as §3
T47D = experiment: Cytotoxicity against human T47D cells assessed as cell growth at 10 uM after 48 hrs by SRB assay relative to untreated control; settings: read-out: Activity; how it was run: as §1
[2] = Cytotoxicity against human OVCAR4 cells assessed as cell growth at 10 uM after 48 hrs by SRB assay relative to untreated control; settings: OVCAR-4, 48 h, read-out: Activity; how it was run: as §2
SK-OV-3 = experiment: Cytotoxicity against human SKOV3 cells assessed as cell growth at 10 uM after 48 hrs by SRB assay relative to untreated control; settings: SK-OV-3, 48 h, read-out: Activity; how it was run: as §1
SK-MEL-2 = experiment: Cytotoxicity against human SK-MEL-2 cells assessed as cell growth at 10 uM after 48 hrs by SRB assay relative to untreated control; settings: SK-MEL-2, 48 h, read-out: Activity; how it was run: as §2
HCT-116 = experiment: Cytotoxicity against human HCT116 cells assessed as cell growth at 10 uM after 48 hrs by SRB assay relative to untreated control; settings: HCT-116, 48 h, read-out: Activity; how it was run: as §3
DU-145 = experiment: Cytotoxicity against human DU145 cells assessed as cell growth at 10 uM after 48 hrs by SRB assay relative to untreated control; settings: DU-145, 48 h, read-out: Activity; how it was run: as §3
SN12C = experiment: Cytotoxicity against human SN12C cells assessed as cell growth at 10 uM after 48 hrs by SRB assay relative to untreated control; settings: read-out: Activity; how it was run: as §1
IGROV-1 = experiment: Cytotoxicity against human IGROV1 cells assessed as cell growth at 10 uM after 48 hrs by SRB assay relative to untreated control; settings: IGROV-1, 48 h, read-out: Activity; how it was run: as §3
SF-268 = experiment: Cytotoxicity against human SF268 cells assessed as cell growth at 10 uM after 48 hrs by SRB assay relative to untreated control; settings: SF-268, 48 h, read-out: Activity; how it was run: as §2
SF-295 = experiment: Cytotoxicity against human SF295 cells assessed as cell growth at 10 uM after 48 hrs by SRB assay relative to untreated control; settings: SF-295, 48 h, read-out: Activity; how it was run: as §2
HOP-92 = experiment: Cytotoxicity against human HOP92 cells assessed as cell growth at 10 uM after 48 hrs by SRB assay relative to untreated control; settings: HOP-92, 48 h, read-out: Activity; how it was run: as §3
HCC 2998 = experiment: Cytotoxicity against human HCC2998 cells assessed as cell growth at 10 uM after 48 hrs by SRB assay relative to untreated control; settings: HCC 2998, 48 h, read-out: Activity; how it was run: as §3
M14 = experiment: Cytotoxicity against human M14 cells assessed as cell growth at 10 uM after 48 hrs by SRB assay relative to untreated control; settings: M14, 48 h, read-out: Activity; how it was run: as §3
[3] = Cytotoxicity against human NCI-ADR-RES cells assessed as cell growth at 10 uM after 48 hrs by SRB assay relative to untreated control; settings: read-out: Activity; how it was run: as §2
SK-MEL-5 = experiment: Cytotoxicity against human SK-MEL-5 cells assessed as cell growth at 10 uM after 48 hrs by SRB assay relative to untreated control; settings: SK-MEL-5, 48 h, read-out: Activity; how it was run: as §1
HOP-62 = experiment: Cytotoxicity against human HOP62 cells assessed as cell growth at 10 uM after 48 hrs by SRB assay relative to untreated control; settings: HOP-62, 48 h, read-out: Activity; how it was run: as §3
HL-60(TB) = experiment: Cytotoxicity against human HL-60(TB) cells assessed as cell growth at 10 uM after 48 hrs by SRB assay relative to untreated control; settings: HL-60, 48 h, read-out: Activity
How it was run: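 NCI-60 human tumour cell line panel; a single 10 µM concentration was added to the cultures and incubated 48 h. Endpoint was sulforhodamine B protein-binding dye read spectrophotometrically, with growth reported as percent of untreated control cells.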

| SMILES | growth at 10 µM (TK-10) [%] | growth at 10 µM (MDA-MB-435) [%] | growth at 10 µM (SK-MEL-28) [%] | growth at 10 µM (A498) [%] | growth at 10 µM [1] [%] | growth at 10 µM (RPMI-8226) [%] | growth at 10 µM (Malme-3M) [%] | growth at 10 µM (NCI-H23) [%] | growth at 10 µM (A549) [%] | growth at 10 µM (SF-539) [%] | growth at 10 µM (CCRF-CEM) [%] | growth at 10 µM (T47D) [%] | growth at 10 µM [2] [%] | growth at 10 µM (SK-OV-3) [%] | growth at 10 µM (SK-MEL-2) [%] | growth at 10 µM (HCT-116) [%] | growth at 10 µM (DU-145) [%] | growth at 10 µM (SN12C) [%] | growth at 10 µM (IGROV-1) [%] | growth at 10 µM (SF-268) [%] | further results |
| --- | --- | --- | --- | --- | --- | --- | --- | --- | --- | --- | --- | --- | --- | --- | --- | --- | --- | --- | --- | --- | --- |
| COc1ccc(C2=Nc3nc4ccccn4c3C(=O)[C@H](Cc3ccccc3)N2)cc1 | 133 | 51.4 | 98.1 | 112 | 96.4 | 98.1 | 97.6 | 92 | 109 | 97.2 | 99.4 | 98.8 | 112 | 110 | 106 | 88 | 111 | 113 | 107 | 105 | growth at 10 µM (SF-295): 92.5%; growth at 10 µM (HOP-92): 95.6%; growth at 10 µM (HCC 2998): 96.4%; growth at 10 µM (M14): 98.3%; growth at 10 µM [3]: 89.2%; growth at 10 µM (SK-MEL-5): 104%; growth at 10 µM (HOP-62): 88.2% |
| O=C1Nc2nc3ccccn3c2C(=O)[C@H](Cc2ccccc2)N1 | 99.8 | 96.4 | 114 | 94 | 102 | 105 | 93.2 | 101 | 98.6 | 95.9 | 113 | 103 | 111 | 112 | 113 | 92.3 | 104 | 105 | 109 | 101 | growth at 10 µM (HL-60(TB)): 116%; growth at 10 µM (SF-295): 105%; growth at 10 µM (HOP-92): 86.5%; growth at 10 µM (HCC 2998): 97.5%; growth at 10 µM (M14): 93%; growth at 10 µM [3]: 98.7%; growth at 10 µM (SK-MEL-5): 97.2%; growth at 10 µM (HOP-62): 97.2% |
| Cc1ccccc1C1=Nc2nc3ccccn3c2C(=O)[C@H](Cc2ccccc2)N1 | 138 | 98.8 | 113 | 98.2 | 102 | 98.4 | 109 | 95.3 | 91.7 | 99.4 | 105 | 104 | 98.7 | 111 | 115 | 86.9 | 113 | 107 | 108 | 104 | growth at 10 µM (HL-60(TB)): 125%; growth at 10 µM (SF-295): 96.5%; growth at 10 µM (HOP-92): 90.5%; growth at 10 µM (HCC 2998): 99.9%; growth at 10 µM (M14): 102%; growth at 10 µM [3]: 95.4%; growth at 10 µM (SK-MEL-5): 103%; growth at 10 µM (HOP-62): 93.4% |
| Cc1ccc(C2=Nc3nc4ccccn4c3C(=O)[C@H](Cc3ccccc3)N2)cc1 | 135 | 46.8 | 109 | 101 | 96.2 | 107 | 99.9 | 82.5 | 94.9 | 98.8 | 103 | 96.5 | 102 | 109 | 105 | 94.3 | 117 | 104 | 89.1 | 97.4 | growth at 10 µM (HL-60(TB)): 116%; growth at 10 µM (SF-295): 84%; growth at 10 µM (HOP-92): 88.3%; growth at 10 µM (HCC 2998): 106%; growth at 10 µM (M14): 97.7%; growth at 10 µM [3]: 87.1%; growth at 10 µM (SK-MEL-5): 86.5%; growth at 10 µM (HOP-62): 75.9% |
| Cc1ccc(C2=Nc3nc4ccccn4c3C(=O)[C@@H]3CCCN23)cc1 | 110 | 91.1 | 108 | 68.5 | 94 | 105 | 102 | 92 | 92.7 | 92.5 | 50.2 | 89.8 | 98.2 | 106 | 105 | 94 | 97.4 | 101 | 99.7 | 88 | growth at 10 µM (HL-60(TB)): 125%; growth at 10 µM (SF-295): 96.7%; growth at 10 µM (HOP-92): 78.3%; growth at 10 µM (HCC 2998): 99.4%; growth at 10 µM (M14): 94.8%; growth at 10 µM [3]: 94.9%; growth at 10 µM (SK-MEL-5): 92.5%; growth at 10 µM (HOP-62): 82.9% |
| O=C1c2c(nc3ccccn23)N=C(c2ccccc2)N2CCC[C@@H]12 | 124 | 101 | 108 | 89.3 | 96.7 | 96.5 | 102 | 97.8 | 96.3 | 89.8 | 104 | 93.6 | 95.2 | 103 | 114 | 97.8 | 97 | 99.6 | 114 | 97.8 | growth at 10 µM (HL-60(TB)): 129%; growth at 10 µM (SF-295): 103%; growth at 10 µM (HOP-92): 82.7%; growth at 10 µM (HCC 2998): 94.7%; growth at 10 µM (M14): 96.5%; growth at 10 µM [3]: 97.7%; growth at 10 µM (SK-MEL-5): 94.7%; growth at 10 µM (HOP-62): 99.9% |
| O=C1c2c(nc3ccccn23)NC(=O)N2CCC[C@@H]12 | 99.6 | 94.9 | 106 | 88.5 | 94.6 | 103 | 93.1 | 98.5 | 98 | 91.7 | 102 | 92.8 | 104 | 99.7 | 107 | 89 | 100 | 106 | 109 | 100 | growth at 10 µM (SF-295): 100%; growth at 10 µM (HOP-92): 86.2%; growth at 10 µM (HCC 2998): 105%; growth at 10 µM (M14): 94.8%; growth at 10 µM [3]: 100%; growth at 10 µM (SK-MEL-5): 99.5%; growth at 10 µM (HOP-62): 97.1% |
